The text below walks through data of ChEMBL document CHEMBL1148216, “New nardosinanes and 19-oxygenated ergosterols from the soft coral Nephthea armata collected in Taiwan” (J Nat Prod, 2004).

Format in all cases: functional, cell-based
One experiment concerns P388. Kind of experiment: Cytotoxicity against mouse P388 cells. In outline:
(§1)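 Cytotoxicity was run by a previously described procedure, with mithramycin as the positive control, and IC50 values were derived. P-388 cells were a gift from an academic laboratory, and the A549 and HT-29 cells were obtained from a culture collection.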

The subject of another experiment is A549. Kind of experiment: Cytotoxicity against human A549 cells. A digest of the protocol: as §1
The test system of the next experiment is HT-29. Kind of experiment: Cytotoxicity against human HT29 cells. A digest of the protocol: as §1

With `CO[C@H](C(=O)[C@@H](O)[C@@H](C)O)[C@@H]1Cc2cc3cc(O[C@H]4C[C@@H](O[C@@H]5C[C@@H](O)[C@H](O)[C@@H](C)O5)[C@H](O)[C@@H](C)O4)c(C)c(O)c3c(O)c2C(=O)[C@H]1O[C@H]1C[C@@H](O[C@@H]2C[C@@H](O)[C@@H](O[C@@H]3C[C@](C)(O)[C@H](O)[C@@H](C)O3)[C@@H](C)O2)[C@H](O)[C@@H](C)O1` [PLICAMYCIN], the figures for the IC50 in the experiment with P388, with A549 and with HT-29 were 0.1 µM, 0.2 µM and 0.3 µM, respectively.
For `C[C@H]1[C@H]2[C@@H](CCC3=C[C@@H](O)C[C@H](C)[C@]32C)O[C@@H]1O` [ARMATIN A] the same measures were above 50 µM, above 50 µM and above 50 µM.
For `CO[C@@H]1O[C@H]2CCC3=CC(=O)C[C@H](C)[C@@]3(C)[C@H]2[C@@H]1C` [ARMATIN E] the same measures were above 50 µM, above 50 µM and above 50 µM.
As to `CO[C@H]1O[C@@H]2CCC3=C[C@@H](O)C[C@H](C)[C@@]3(C)[C@H]2[C@@H]1C` [ARMATIN C], the half-maximal inhibitory concentration (IC50) in the experiment on P388, in the experiment on A549 and with HT-29 was above 50 µM in each case.
Turning to `C[C@@H]1C(=O)O[C@@H]2CCC3=C[C@@H](O)C[C@H](C)[C@@]3(C)[C@@H]12` [ARMATIN B], the IC50 in the experiment on P388, in the experiment with A549 and with HT-29 was above 50 µM in each case.
For `C=C(CC[C@@H](C)[C@H]1CC[C@H]2[C@@H]3C[C@@H](O)[C@@]4(O)C[C@@H](O)CC[C@]4(COC(C)=O)[C@H]3CC[C@]12C)C(C)C` [ARMATINOL B], the half-maximal inhibitory concentration (IC50) in the experiment with P388 amounted to 3.2 µM; in the experiment on HT-29, 3.1 µM.
For the compound `CO[C@@H]1O[C@H]2CCC3=C[C@@H](O)C[C@H](C)[C@@]3(C)[C@H]2[C@@H]1C` [ARMATIN D], the IC50 in the experiment on P388, in the experiment on A549 and in the experiment on HT-29 was above 50 µM each time.
Turning to `C=C(CC[C@@H](C)[C@H]1CC[C@H]2[C@@H]3C[C@H]4O[C@]45C[C@@H](O)CC[C@]5(COC(C)=O)[C@H]3CC[C@]12C)C(C)C` [ARMATINOL A], the concentration for half-maximal inhibition (IC50) in the experiment on P388 stood at 6.1 µM; in the experiment on A549, 7.6 µM; in the experiment on HT-29, 6.5 µM.
`C[C@@H]1C(=O)O[C@H]2CCC3=CC(=O)C[C@H](C)[C@@]3(C)[C@H]21`: the IC50 with P388, with A549 and in the experiment with HT-29 was above 50 µM throughout.
